Legend:
Homo sapiens = experiment: AUC (0 to infinity) as total radioactivity in human plasma at 50 mg, po administered as single dose […] by LC/MS/MS analysis; format: ADME, organism-based; set-up: dose 50 mg, time infinity, route oral, dosed compound name [14C]Sunitinib; conditions: in vivo
Outline: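 Open-label phase I study in 8 subjects given one 50 mg oral dose of [14C]sunitinib (100 µCi). Plasma total radioactivity was counted by scintillation on triplicate 0.25 mL aliquots. Sunitinib was quantified by LC-MS-MS. Noncompartmental analysis: Cmax read directly, terminal t½ = ln(2)/slope of the log-concentration regression, AUC by linear trapezoidal rule to the last detectable concentration.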

[1] = Drug concentration in male Lister Hooded pigmented rat pituitary gland assessed as radioactivity per gram of tissue at 20 mg/kg administered as single dose via gastric gavage measured after 72 hrs by autoradiographic analysis; format: ADME, organism-based; set-up: dose 20 mg/kg, dosed compound name [14C]Sunitinib; conditions: in vivo, po
[2] = Drug recovery in feces of human at 50 mg, po administered as single dose during 0 to 504 hrs by liquid scintillation counting; format: ADME, organism-based; set-up: dosed compound name [14C]Sunitinib; conditions: in vivo
Lung [3] = experiment: Drug concentration in female albino rat lung assessed as radioactivity per gram of tissue at 20 mg/kg administered as single dose via gastric gavage measured after 3 hrs by autoradiographic analysis; format: ADME, organism-based; set-up: dose 20 mg/kg, dosed compound name [14C]Sunitinib; conditions: in vivo, po
Outline: (§1)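 Sprague Dawley albino rats, ca 7-8 weeks old, dosed once by gastric gavage with [14C]sunitinib L-malate (15 mg freebase/kg, 100 µCi/kg). One male and one female killed by CO2 at 3, 6, 24, 72 and 168 h. Carcasses frozen in solid CO2/hexane, embedded and cut into 30 µm sagittal sections, then freeze-dried. Radioactivity quantified by whole-body autoradiography against standards by regression, background subtracted.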

Lung [4] = experiment: Drug concentration in male Lister Hooded pigmented rat lung assessed as radioactivity per gram of tissue at 20 mg/kg administered as single dose via gastric gavage measured after 24 hrs by autoradiographic analysis; format: ADME, organism-based; set-up: dose 20 mg/kg, dosed compound name [14C]Sunitinib; conditions: in vivo, po
[5] = Drug concentration in male albino rat lymph node assessed as radioactivity per gram of tissue at 20 mg/kg administered as single dose via gastric gavage measured after 6 hrs by autoradiographic analysis; format: ADME, organism-based; set-up: dose 20 mg/kg, dosed compound name [14C]Sunitinib; conditions: in vivo, po
[6] = Drug concentration in female albino rat pituitary gland assessed as radioactivity per gram of tissue at 20 mg/kg administered as single dose via gastric gavage measured after 6 hrs by autoradiographic analysis; format: ADME, organism-based; set-up: dose 20 mg/kg, dosed compound name [14C]Sunitinib; conditions: in vivo, po; outline: as §1
[7] = Drug concentration in male albino rat lachrymal gland assessed as radioactivity per gram of tissue at 20 mg/kg administered as single dose via gastric gavage measured after 3 hrs by autoradiographic analysis; format: ADME, organism-based; set-up: dose 20 mg/kg, dosed compound name [14C]Sunitinib; conditions: in vivo, po
Spinal cord = experiment: Drug concentration in female albino rat spinal cord assessed as radioactivity per gram of tissue at 20 mg/kg administered as single dose via gastric gavage measured after 6 hrs by autoradiographic analysis; format: ADME, organism-based; set-up: dose 20 mg/kg, dosed compound name [14C]Sunitinib; conditions: in vivo, po
[8] = Drug concentration in female albino rat uveal tract assessed as radioactivity per gram of tissue at 20 mg/kg administered as single dose via gastric gavage measured after 6 hrs by autoradiographic analysis; format: ADME, organism-based; set-up: dose 20 mg/kg, dosed compound name [14C]Sunitinib; conditions: in vivo, po
Small intestine [9] = experiment: Drug concentration in male Lister Hooded pigmented rat small intestine assessed as radioactivity per gram of tissue at 20 mg/kg administered as single dose via gastric gavage measured after 168 hrs by autoradiographic analysis; format: ADME, organism-based; set-up: dose 20 mg/kg, dosed compound name [14C]Sunitinib; conditions: in vivo, po
Kidney = experiment: Drug concentration in male Lister Hooded pigmented rat kidney assessed as radioactivity per gram of tissue at 20 mg/kg administered as single dose via gastric gavage measured after 168 hrs by autoradiographic analysis; format: ADME, organism-based; set-up: dose 20 mg/kg, dosed compound name [14C]Sunitinib; conditions: in vivo, po
[10] = Drug concentration in female albino rat uveal tract assessed as radioactivity per gram of tissue at 20 mg/kg administered as single dose via gastric gavage measured after 3 hrs by autoradiographic analysis; format: ADME, organism-based; set-up: dose 20 mg/kg, dosed compound name [14C]Sunitinib; conditions: in vivo, po
Harderian gland = experiment: Drug concentration in female albino rat harderian gland assessed as radioactivity per gram of tissue at 20 mg/kg administered as single dose via gastric gavage measured after 6 hrs by autoradiographic analysis; format: ADME, organism-based; set-up: dose 20 mg/kg, dosed compound name [14C]Sunitinib; conditions: in vivo, po; outline: as §1
[11] = Drug concentration in female albino rat bladder assessed as radioactivity per gram of tissue at 20 mg/kg administered as single dose via gastric gavage measured after 3 hrs by autoradiographic analysis; format: ADME, organism-based, Urinary bladder; set-up: dose 20 mg/kg, dosed compound name [14C]Sunitinib; conditions: in vivo, po
Outline: (§2)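 Sprague Dawley (albino) rats, ca 7-8 weeks old, received a single gastric-gavage dose of [14C]sunitinib L-malate at 20 mg/kg (15 mg freebase/kg, 100 µCi/kg). One animal per sex killed by CO2 at 3, 6, 24, 72 and 168 h, then frozen in CO2/hexane. 30 µm sagittal sections were cut and freeze-dried. Radioactivity per gram quantified by whole-body autoradiography using regression against standards. LOQ 0.04–0.06 µg freebase equiv/g.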

Blood = experiment: Drug concentration in female albino rat blood assessed as radioactivity per gram of tissue at 20 mg/kg administered as single dose via gastric gavage measured after 3 hrs by autoradiographic analysis; format: ADME, organism-based; set-up: dose 20 mg/kg, dosed compound name [14C]Sunitinib; conditions: in vivo, po; outline: as §2
Adrenal = experiment: Drug concentration in male Lister Hooded pigmented rat adrenal assessed as radioactivity per gram of tissue at 20 mg/kg administered as single dose via gastric gavage measured after 168 hrs by autoradiographic analysis; format: ADME, organism-based; set-up: dose 20 mg/kg, dosed compound name [14C]Sunitinib; conditions: in vivo, po
[12] = Drug concentration in male albino rat testis assessed as radioactivity per gram of tissue at 20 mg/kg administered as single dose via gastric gavage measured after 3 hrs by autoradiographic analysis; format: ADME, organism-based; set-up: dose 20 mg/kg, dosed compound name [14C]Sunitinib; conditions: in vivo, po
[13] = Drug concentration in male albino rat preputial gland assessed as radioactivity per gram of tissue at 20 mg/kg administered as single dose via gastric gavage measured after 24 hrs by autoradiographic analysis; format: ADME, organism-based; set-up: dose 20 mg/kg, dosed compound name [14C]Sunitinib; conditions: in vivo, po
Zone of skin [14] = experiment: Drug concentration in male albino rat abdomen skin assessed as radioactivity per gram of tissue at 20 mg/kg administered as single dose via gastric gavage measured after 24 hrs by autoradiographic analysis; format: ADME, organism-based; set-up: dose 20 mg/kg, dosed compound name [14C]Sunitinib; conditions: in vivo, po
Zone of skin [15] = experiment: Drug concentration in male albino rat abdomen skin assessed as radioactivity per gram of tissue at 20 mg/kg administered as single dose via gastric gavage measured after 72 hrs by autoradiographic analysis; format: ADME, organism-based; set-up: dose 20 mg/kg, dosed compound name [14C]Sunitinib; conditions: in vivo, po
Thymus = experiment: Drug concentration in male albino rat thymus assessed as radioactivity per gram of tissue at 20 mg/kg administered as single dose via gastric gavage measured after 6 hrs by autoradiographic analysis; format: ADME, organism-based; set-up: dose 20 mg/kg, dosed compound name [14C]Sunitinib; conditions: in vivo, po
Small intestine [16] = experiment: Drug concentration in female Lister Hooded pigmented rat small intestine assessed as radioactivity per gram of tissue at 20 mg/kg administered as single dose via gastric gavage measured after 24 hrs by autoradiographic analysis; format: ADME, organism-based; set-up: dose 20 mg/kg, dosed compound name [14C]Sunitinib; conditions: in vivo, po
Outline: (§3)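 Lister Hooded (pigmented) rats, ca 7-8 weeks old, acclimated 7 days, given [14C]sunitinib L-malate by gastric gavage at 20 mg/kg (15 mg freebase/kg, 100 µCi/kg). One male and one female killed by CO2 at 24, 72, 168 and 336 h. Carcasses frozen in solid CO2/hexane and embedded in frozen cellulose. 30 µm sagittal cryosections were freeze-dried. Tissue radioactivity measured by quantitative whole-body autoradiography against calibration standards, with background subtracted.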

[17] = Drug concentration in female Lister Hooded pigmented rat thyroid gland assessed as radioactivity per gram of tissue at 20 mg/kg administered as single dose via gastric gavage measured after 24 hrs by autoradiographic analysis; format: ADME, organism-based; set-up: dose 20 mg/kg, dosed compound name [14C]Sunitinib; conditions: in vivo, po; outline: as §3
Zone of skin [18] = experiment: Drug concentration in female Lister Hooded pigmented rat abdomen skin assessed as radioactivity per gram of tissue at 20 mg/kg administered as single dose via gastric gavage measured after 72 hrs by autoradiographic analysis; format: ADME, organism-based; set-up: dose 20 mg/kg, dosed compound name [14C]Sunitinib; conditions: in vivo, po
Outline: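 Pigmented Lister Hooded rats, 7-8 weeks old, received [14C]sunitinib L-malate by gavage at 20 mg/kg (15 mg freebase/kg, 100 µCi/kg). One rat per sex was killed by CO2 at each of 24, 72, 168 and 336 h. Carcasses were frozen in solid CO2/hexane and cut into 30 µm sagittal sections, then freeze-dried. Tissue radioactivity was quantified by whole-body autoradiography calibrated against standards by regression (LOQ 0.04–0.06 µg eq/g).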

AUC (Homo sapiens): 2537.1 ng.Eq.hr/ml | Radiolabel recovery [1]: 1.65 ugequiv | Radiolabel recovery [2]: 61% | Radiolabel recovery (Lung [3]): 28.98 ugequiv | Radiolabel recovery (Lung [4]): 1.55 ugequiv | Radiolabel recovery [5]: 11.26 ugequiv | Radiolabel recovery [6]: 20.88 ugequiv | Radiolabel recovery [7]: 8.82 ugequiv | Radiolabel recovery (Spinal cord): 0.35 ugequiv | Radiolabel recovery [8]: 4.94 ugequiv | Radiolabel recovery (Small intestine [9]): 0.06 ugequiv | Radiolabel recovery (Kidney): 0.06 ugequiv | Radiolabel recovery [10]: 5.07 ugequiv | Radiolabel recovery (Harderian gland): 14.12 ugequiv | Radiolabel recovery [11]: 3.73 ugequiv | Radiolabel recovery (Blood): 1.66 ugequiv | Radiolabel recovery (Adrenal): 0.74 ugequiv | Radiolabel recovery [12]: 0.79 ugequiv | Radiolabel recovery [13]: 13.66 ugequiv | Radiolabel recovery (Zone of skin [14]): 3.39 ugequiv | Radiolabel recovery (Zone of skin [15]): 0.27 ugequiv | Radiolabel recovery (Thymus): 6.43 ugequiv | Radiolabel recovery (Small intestine [16]): 1.16 ugequiv | Radiolabel recovery [17]: 0.64 ugequiv | Radiolabel recovery (Zone of skin [18]): 0.26 ugequiv
Structure (SMILES): CCN(CC)CCNC(=O)c1c(C)[nH]c(/[14CH]=C2\C(=O)Nc3ccc(F)cc32)c1C.O=C(O)C[C@H](O)C(=O)O
